# In publication PMC11429891 (bioRxiv, 2024):
# Bridge positions count the residues as written; N and C are the ends. Peptide text beside a SMILES is read from it.
# Assays:
# recombinant SNAP25 [1] = test: Binding of SNAP25 to ECM array; design: species or system human; conditions: recombinant SNAP25 1/200, overnight 4°C, A488 anti-SNAP25 detection
# Outline: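 Array slide of ECM proteins (collagens I, III, IV, V, VI, fibronectin, laminin, vitronectin, tropoelastin) washed in PBS and PBST, then blocked 1 h at room temperature in 5% BSA/5% FBS in PBST. Human recombinant SNAP25 was applied at 1/200 in 1/5-diluted blocking buffer overnight at 4°C. Bound protein was detected with A488 anti-SNAP25 at 1/200 overnight at 4°C, then imaged by fluorescence in the green channel.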
# AD brain vasculature = conditions: ref [9], cited from earlier work
# [2] = Quartz crystal microbalance, PAH-BSA control multilayer; type: binding; conditions: label-free, peptide 30μM final in PBS
# Outline: (§1)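 The 5 MHz Cr/Au quartz crystal was cleaned with isopropanol, ethanol and water. It was treated with 20 mM mercaptopropanesulfonate in 10 mM H₂SO₄ for 30 min, then with 10 µM (monomer) poly(allylamine hydrochloride) at pH 8 for 10 min. Human recombinant SNAP25 or BSA was deposited at 0.01 mg/mL for 10 min. After a baseline in 500 µL PBS, 50 µL of 300 µM peptide stock in PBS was added and mass change recorded.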
# [3] = tested on: adhesion of U87MG cells to collagen VI; test: U87MG adhesion to collagen VI-coated plates; type: cell-based; conditions: CES 30μM, 24 h, then 48 h, DAPI nuclei count
# Outline: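 Wells were coated with collagen VI (5 µg/cm² from 50 µg/ml in 500 mM acetic acid) for 1 h at room temperature, then washed with PBS. U87MG cells were seeded with or without anti-SNAP25 antibody (5 µg/mL) or 30 µM test peptide. Medium was changed at 24 h and culture continued 48 h. Cells were fixed in 4% PFA, blocked and DAPI-stained, and nuclei were counted per image area (1.2 mm²).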
# U87MG cells [4] = test: Viability without laser irradiation; type: cell-based; conditions: up to 30μM, 30 min at 37°C, no laser irradiation, 24 h, MTS
# [5] = Quartz crystal microbalance, PAH control layer; type: binding; conditions: label-free, peptide 30μM final in PBS
# human recombinant SNAP25 = human recombinant SNAP25 (Homo sapiens, UniProt P60880); test: Quartz crystal microbalance binding to SNAP25
# Outline: as §1
# U87MG cells [6] = test: Photodynamic cytotoxicity; type: cell-based, human; conditions: 24 h, MTS
# Outline: (§2)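 Cells (30.000/well) were attached overnight, then exposed 30 min to peptide–verteporfin conjugates at 3 µM final. Wells were washed 3× with full medium and refreshed. Irradiation used a 690 nm laser, 10 J/cm² at 160 mW/cm². After 24 h further culture, viability was measured by MTS/PMS (2 h, 37 °C, 5% CO₂), reading absorbance at 492 nm.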
# SK-N-AS cells = test: Photodynamic cytotoxicity; type: cell-based; conditions: 3μM conjugate, 30 min, 3 washes, 690nm laser 10 J/cm^2 (160 mW/cm^2), 24 h, MTS
# Outline: as §2
# LN229 cells = test: Photodynamic cytotoxicity; type: cell-based; conditions: 3μM conjugate, 30 min, 3 washes, 690nm laser 10 J/cm^2 (160 mW/cm^2), 24 h, MTS
# Outline: as §2
# HEK293T cells = test: Photodynamic cytotoxicity; type: cell-based; conditions: 3μM conjugate, 30 min, 3 washes, 690nm laser 10 J/cm^2 (160 mW/cm^2), 24 h, MTS
# Outline: as §2
# recombinant SNAP25 [7] = test: ELISA binding to SNAP25-coated plates; design: species or system human; conditions: plates coated with recombinant SNAP25, FAM-labeled peptide
# [8] = tested on: intracranial U87MG glioblastoma; test: In vivo homing, intracranial U87MG glioblastoma; design: species or system mice (female athymic nude), human U87MG xenograft; conditions: 30 nmoles i.v., 60 min circulation
# Outline: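 Tumors were induced in female athymic nude mice by intracranial injection of 3×10^5 U87MG cells into the right striatum (2 mm lateral, 2 mm posterior to bregma, 2.5 mm deep) and grown 9 days. Mice received FAM-labelled peptide, 30 nmol in PBS i.v., for 60 min, then PBS perfusion, 4% PFA fixation, sucrose and OCT. 10 µm sections were stained without permeabilization for FAM with CD31 or SNAP25. n=3.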
# healthy brain = test: In vivo homing, healthy brain; design: species or system mice; conditions: 30 nmoles i.v., 60 min circulation, n=3
# Outline: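 Healthy (non-tumor) mice received FAM-labelled peptide, 30 nmol i.v. in PBS, for 60 min. Mice were perfused with PBS, and brains were fixed in 4% PFA, cryoprotected in sucrose and embedded in OCT. Sections were stained without permeabilization for FAM and SNAP25 (primary 1/100 overnight at 4°C, secondary 1/200). n=3.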
# WT-GBM tumors = test: In vivo homing, WT-GBM glioblastoma model; design: species or system mice (Fox/Nu); conditions: 30 nmoles i.v., 60 min circulation, n=3
# Outline: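 Fox/Nu mice received 7×10^5 WT-GBM cells stereotactically into the right striatum and were used 6-7 days later. FAM-labelled peptide (30 nmol in PBS) was given i.v. and circulated 60 min. Mice were perfused intracardially with PBS, and organs were fixed in 4% PFA pH 7.4 overnight, sucrose-cryoprotected and OCT-embedded. 10 µm sections were stained without permeabilization for FAM and CD31 (primary 1/100 overnight 4°C; secondary 1/200). n=3.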
# MCF10CA1a tumors = test: In vivo homing, orthotopic MCF10CA1a breast tumors; design: species or system athymic nude mice, human triple-negative breast cancer cells; conditions: 30 nmoles i.v., 60 min circulation, n=3
# Outline: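 Orthotopic breast tumors: athymic nude mice were given 2×10^6 MCF10CA1a cells in PBS into the mammary gland and used 14 days later. FAM-labelled peptide (30 nmol in PBS) was injected i.v. and circulated 60 min, followed by PBS perfusion, overnight 4% PFA fixation, sucrose and OCT embedding. 10 µm sections were immunostained for FAM without permeabilization. n=3.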
# Casein = test: ELISA binding to casein-coated plates; conditions: plates coated with Casein, FAM-labeled peptide
# U87MG cells [9] = test: U87MG cell culture on collagens V and VI, morphology; type: cell-based; conditions: versus plastic (colonies); 5μg/cm^2 collagen coating
# Outline: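 Plates were coated for 1 h at room temperature with bovine collagen VI or human collagen V (5 µg/cm², from 50 µg/ml in 500 mM acetic acid) and washed twice with PBS. U87MG cells were seeded and grown 24 h, then given fresh medium for another 48 h. Cells were fixed in 4% PFA, blocked, DAPI-stained and imaged by fluorescence microscopy.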
# [10] = tested on: control protein (recombinant mouse macrophage colony-stimulating factor (M-CSF)); test: Surface plasmon resonance, control protein; type: binding; conditions: control protein of similar molecular weight, immobilized in the same way, 20 °C
# Outline: (§3)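 SPR was run at 20 °C on an NTA sensor chip conditioned with 10 mM HCl, 200 mM imidazole and EDTA, then activated with 40 mM NiCl₂. His-tagged ligand was captured on channel 2 only: human recombinant SNAP25 at 150 µg/mL, or the control mouse M-CSF (28 kDa, 9-His) at 10 µg/mL. Collagen V or VI at 20 µg/ml in PBS flowed through both channels at 20 µl/min. Data were fitted to a one-to-one model.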
# recombinant SNAP25 [11] = test: Surface plasmon resonance, immobilized SNAP25; type: binding, human; conditions: read-out: KD (estimative), SPR; one-to-one model, SNAP25 via His-Tag/Ni-NTA, collagen 20μg/ml, 20 °C, OpenSPR
# Outline: as §3
# [12] = tested on: connective tissue growth factor (CTGF) bound to the vascular extracellular matrix; conditions: ref [9]; cited from earlier work
# Sequence of human recombinant SNAP25 (P60880 whole entry): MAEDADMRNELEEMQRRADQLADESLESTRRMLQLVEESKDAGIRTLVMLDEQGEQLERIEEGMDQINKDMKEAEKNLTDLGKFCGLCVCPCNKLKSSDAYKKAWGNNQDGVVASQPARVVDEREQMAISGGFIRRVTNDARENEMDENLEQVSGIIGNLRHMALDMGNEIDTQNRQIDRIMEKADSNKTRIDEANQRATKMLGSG
compound,measurement,setting,value
collagen I: ECM protein on array,"binding of SNAP25 to ECM proteins, array",recombinant SNAP25 [1],non-binding
CC(=O)N[C@H]1CSSC[C@@H](C(N)=O)NC(=O)[C@H](CCC(=O)O)NC(=O)[C@H](CO)NC(=O)[C@H](CC(C)C)NC(=O)[C@H](CC(C)C)NC(=O)[C@@H]2CCCN2C(=O)[C@H](CO)NC(=O)[C@H](CCC(=O)O)NC1=O [CES] (Ac-CESPLLSEC-NH2; disulfide 1-9),homing to blood vessels of AD brain,"AD brain vasculature; genetically modified mouse AD model, in vivo phage library screen, will be reported elsewhere",specifically accumulates (homes) in the blood vessels of AD brain
same,"binding to control multilayer PAH-BSA, QCM",[2],did not bind to the control layers
same,effect on adhesion of U87MG cells to collagen VI-coated plates,[3],affected the adhesion of U87MG cells to collagen VI-coated plates
same,"cytotoxicity of peptide alone, U87MG",U87MG cells [4],did not elicit cytotoxicity
same,"binding to control layer PAH, QCM",[5],did not bind to the control layers
same,Kd,human recombinant SNAP25,24 nM
same,"dissociation rate upon washing with PBS, QCM","human recombinant SNAP25; SNAP25 on PAH layer, washing with PBS",slow dissociation rate
Vert-Ahx-CESPLLSEC-NH2 (disulfide) [CES-V],"toxicity, irradiated, U87MG","U87MG cells [6]; 3μM conjugate, 30 min, 3 washes, 690nm laser 10 J/cm^2 (160 mW/cm^2)",significant toxicity
same,difference in toxicity between irradiated CES-V and irradiated CtrlPep-V,"U87MG cells [6]; 3μM, 690nm laser, compared across U87MG, LN229, SK-N-AS, HEK293T",only reached significance for U87MG
same,"toxicity, irradiated, SK-N-AS",SK-N-AS cells,no toxicity
same,"toxicity, irradiated, LN229",LN229 cells,significant toxicity
same,"toxicity, irradiated, HEK293T",HEK293T cells,no toxicity
collagen IV: ECM protein on array,"binding of SNAP25 to ECM proteins, array",recombinant SNAP25 [1],non-binding
FAM-Ahx-CESPLLSEC-NH2 (disulfide) [FAM-CES],"binding to SNAP25, ELISA",recombinant SNAP25 [7],bound to SNAP25
same,co-distribution with blood vessel marker CD31 in U87MG tumor,"[8]; n=3, FAM/CD31 immunostaining",co-distributing with the blood vessel marker CD31
same,colocalization with SNAP25 in U87MG tumors,"[8]; n=3, FAM/SNAP25 immunostaining",apparent colocalization with SNAP25 in U87MG tumors
same,homing to healthy brain,healthy brain,no homing to healthy brain
same,colocalization with CD31 in WT-GBM,WT-GBM tumors,showed colocalization with CD31
same,homing to WT-GBM tumors,WT-GBM tumors,targeted WT-GBM tumors
same,"tumor homing, orthotopic breast cancer",MCF10CA1a tumors,no tumor homing
same,"binding to Casein, ELISA",Casein,not to Casein
collagen VI: Bovine Type VI Collagen-Solution (Southern Biotech Cat # 1300–02S),U87MG growth morphology on collagen-coated plates,U87MG cells [9],formed monolayers and presented particles attached to the plate
same,"binding to control protein, SPR",[10],no binding
same,Kd,recombinant SNAP25 [11],15 nM
same,"binding of SNAP25 to ECM proteins, array",recombinant SNAP25 [1],binding of SNAP25 to collagens V and VI
CDAGRKQKC [reference compound],target molecule (receptor),[12],connective tissue growth factor (CTGF) bound to the vascular extracellular matrix
same,recognition of AD brain vasculature,AD brain vasculature; mouse AD model,recognize the vasculature of AD brain very early in the development of the disease
collagen III: ECM protein on array,"binding of SNAP25 to ECM proteins, array",recombinant SNAP25 [1],non-binding
"FAM-iRGD: FAM-labeled iRGD, another peptide with similar molecular weight and isoelectric point [reference compound]","binding to SNAP25, ELISA",recombinant SNAP25 [7],did not bind to SNAP25
"collagen V: Human type V Collagen-Lyophilized (Southern Biotech, Cat # 1270–01)",U87MG growth morphology on collagen-coated plates,U87MG cells [9],formed monolayers and presented particles attached to the plate
same,"binding to control protein, SPR",[10],no binding
same,Kd,recombinant SNAP25 [11],7200 nM
same,"binding of SNAP25 to ECM proteins, array",recombinant SNAP25 [1],binding of SNAP25 to collagens V and VI
